“And” between values parts separate entries of the source, which are not always exact repeats. Identical values can stand only once.
How the values were obtained:
Assay type in all cases: toxicity, cell-based
Fibroblast = experiment: Multiplex assay against human fibroblast
Outline: (§1)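 On a CQ1 microscope at 37°C and 5% CO2, live cells were imaged after compound addition. They had been stained at seeding with Hoechst33342, BioTracker Green Microtubule Cytoskeleton Dye, MitoTracker Red and Annexin V Alexa Fluor 680. CellPathfinder machine-learning gating assigned cells to Hoechst high-intensity objects or normal cells, normal cells to healthy, pyknosed or fragmented nuclei, and pyknosed cells to mitotic or apoptotic. Tubulin, mitochondrial-mass and membrane-permeability phenotypes are per cents of healthy-nucleus cells.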

U2OS = experiment: Multiplex assay against U2OS; details: human; outline: as §1
HEK-293T = experiment: Multiplex assay against HEK293T; details: human; outline: as §1
[1] = 12 h, 1 µM, compound concentration 1 uM
[2] = 12 h, 10 µM, compound concentration 10 uM
[3] = 24 h, 1 µM, compound concentration 1 uM
[4] = 24 h, 10 µM, compound concentration 10 uM
[5] = 48 h, 1 µM, compound concentration 1 uM
[6] = 48 h, 10 µM, compound concentration 10 uM

For `CSCC[C@H](NC=O)C(=O)N[C@@H](CC(C)C)C(=O)N[C@@H](Cc1ccccc1)C(=O)O`, the “Population Fragmented Nuclei (%)” value (Fibroblast; [1]) was 18% and 29%, the “Population Healthy Nuclei (%)” value (Fibroblast; [1]) was 69% and 51% and the “Population Mitochondria Different-Phenotype (%)” value (Fibroblast; [1]) was 3% and 4%. The “Population Tubulin-Different-Phenotype (%)” value (Fibroblast; [1]) was 26% and 39%, the “Total Cell Count” value (Fibroblast; [1]) was 182 and 175 and the “Population Fragmented Nuclei (%)” value (Fibroblast; [2]) was 27%. For the same molecule, the “Population Healthy Nuclei (%)” value (Fibroblast; [2]) was 39%, the “Population Hoechst High Intensity Objects (%)” value (Fibroblast; [2]) was 38% and the “Population Membrane Permeable-Phenotype (%)” value (Fibroblast; [2]) was 9%. For the same molecule, the “Population Mitochondria Different-Phenotype (%)” value (Fibroblast; [2]) was 5% and 3%, the “Population Normal (%)” value (Fibroblast; [2]) was 61% and the “Population Tubulin-Different-Phenotype (%)” value (Fibroblast; [2]) was 24% and 35%. The “Total Cell Count” value (Fibroblast; [2]) was 112 and 315, the “Population Fragmented Nuclei (%)” value (Fibroblast; [3]) was 35% and the “Population Healthy Nuclei (%)” value (Fibroblast; [3]) was 73% and 46%. For the same molecule, the “Population Hoechst High Intensity Objects (%)” value (Fibroblast; [3]) was 7%, the “Population Mitochondria Different-Phenotype (%)” value (Fibroblast; [3]) was 4% and 9% and the “Population Normal (%)” value (Fibroblast; [3]) was 92%. For the same molecule, the “Population Tubulin-Different-Phenotype (%)” value (Fibroblast; [3]) was 18% and 43%, the “Total Cell Count” value (Fibroblast; [3]) was 173 and 179 and the “Population Fragmented Nuclei (%)” value (Fibroblast; [4]) was 19%. For the same molecule, the “Population Healthy Nuclei (%)” value (Fibroblast; [4]) was 38%, the “Population Hoechst High Intensity Objects (%)” value (Fibroblast; [4]) was 32% and the “Population Membrane Permeable-Phenotype (%)” value (Fibroblast; [4]) was 3%. The “Population Mitochondria Different-Phenotype (%)” value (Fibroblast; [4]) was 7% and 10%, the “Population Normal (%)” value (Fibroblast; [4]) was 67% and the “Population Tubulin-Different-Phenotype (%)” value (Fibroblast; [4]) was 25% and 47%. The “Total Cell Count” value (Fibroblast; [4]) was 107 and 230, the “Population Fragmented Nuclei (%)” value (Fibroblast; [5]) was 16% and 36% and the “Population Healthy Nuclei (%)” value (Fibroblast; [5]) was 69% and 47%. For the same molecule, the “Population Mitochondria Different-Phenotype (%)” value (Fibroblast; [5]) was 1% and 8%, the “Population Tubulin-Different-Phenotype (%)” value (Fibroblast; [5]) was 21% and 54% and the “Total Cell Count” value (Fibroblast; [5]) was 184 and 174. For the same molecule, the “Population Fragmented Nuclei (%)” value (Fibroblast; [6]) was 18%, the “Population Healthy Nuclei (%)” value (Fibroblast; [6]) was 44% and the “Population Hoechst High Intensity Objects (%)” value (Fibroblast; [6]) was 29%. The “Population Membrane Permeable-Phenotype (%)” value (Fibroblast; [6]) was 4%, the “Population Mitochondria Different-Phenotype (%)” value (Fibroblast; [6]) was 4% and 1% and the “Population Normal (%)” value (Fibroblast; [6]) was 70%. The “Population Tubulin-Different-Phenotype (%)” value (Fibroblast; [6]) was 24% and 47%, the “Total Cell Count” value (Fibroblast; [6]) was 110 and 231 and the “Population Apoptotic (%)” value (U2OS; [1]) was 73% and 100%. For the same molecule, the “Population Fragmented Nuclei (%)” value (U2OS; [1]) was 29% and 17%, the “Population Healthy Nuclei (%)” value (U2OS; [1]) was 75% and the “Population Mitochondria Different-Phenotype (%)” value (U2OS; [1]) was 4% and 3%. The “Total Cell Count” value (U2OS; [1]) was 254 and 135, the “Population Apoptotic (%)” value (U2OS; [2]) was 69% and 90% and the “Population Fragmented Nuclei (%)” value (U2OS; [2]) was 23% and 16%. The “Population Healthy Nuclei (%)” value (U2OS; [2]) was 70% and 74%, the “Population Membrane Permeable-Phenotype (%)” value (U2OS; [2]) was 4% and the “Population Mitochondria Different-Phenotype (%)” value (U2OS; [2]) was 1% and 2%. For the same molecule, the “Population Mitotic Cells (%)” value (U2OS; [2]) was 30%, the “Total Cell Count” value (U2OS; [2]) was 202 and 123 and the “Population Apoptotic (%)” value (U2OS; [3]) was 91% and 90%. For the same molecule, the “Population Fragmented Nuclei (%)” value (U2OS; [3]) was 24% and 17%, the “Population Healthy Nuclei (%)” value (U2OS; [3]) was 75% and the “Population Mitochondria Different-Phenotype (%)” value (U2OS; [3]) was 3% and 0%. For the same molecule, the “Population Mitotic Cells (%)” value (U2OS; [3]) was 8%, the “Total Cell Count” value (U2OS; [3]) was 288 and 147 and the “Population Apoptotic (%)” value (U2OS; [4]) was 76% and 100%. The “Population Fragmented Nuclei (%)” value (U2OS; [4]) was 23% and 19%, the “Population Healthy Nuclei (%)” value (U2OS; [4]) was 68% and 70% and the “Population Membrane Permeable-Phenotype (%)” value (U2OS; [4]) was 8%. For the same molecule, the “Population Mitochondria Different-Phenotype (%)” value (U2OS; [4]) was 1% and 2%, the “Population Mitotic Cells (%)” value (U2OS; [4]) was 23% and 0% and the “Total Cell Count” value (U2OS; [4]) was 247 and 147. The “Population Fragmented Nuclei (%)” value (U2OS; [5]) was 16% and 18%, the “Population Healthy Nuclei (%)” value (U2OS; [5]) was 75% and 68% and the “Population Membrane Permeable-Phenotype (%)” value (U2OS; [5]) was 4%. The “Population Mitochondria Different-Phenotype (%)” value (U2OS; [5]) was 3% and 1%, the “Total Cell Count” value (U2OS; [5]) was 411 and 202 and the “Population Apoptotic (%)” value (U2OS; [6]) was 90% and 100%. The “Population Fragmented Nuclei (%)” value (U2OS; [6]) was 20% and 53%, the “Population Healthy Nuclei (%)” value (U2OS; [6]) was 70% and 25% and the “Population Mitotic Cells (%)” value (U2OS; [6]) was 9% and 0%. The “Population Apoptotic (%)” value (HEK-293T; [1]) was 28%, the “Population Mitochondria Different-Phenotype (%)” value (HEK-293T; [1]) was 47% and 57% and the “Population Mitotic Cells (%)” value (HEK-293T; [1]) was 71%. The “Population Tubulin-Different-Phenotype (%)” value (HEK-293T; [1]) was 23% and 16%, the “Total Cell Count” value (HEK-293T; [1]) was 466 and 437 and the “Population Apoptotic (%)” value (HEK-293T; [2]) was 54%. The “Population Mitochondria Different-Phenotype (%)” value (HEK-293T; [2]) was 52% and 64%, the “Population Mitotic Cells (%)” value (HEK-293T; [2]) was 45% and the “Population Tubulin-Different-Phenotype (%)” value (HEK-293T; [2]) was 37% and 31%. The “Total Cell Count” value (HEK-293T; [2]) was 366 and 375, the “Population Apoptotic (%)” value (HEK-293T; [3]) was 21% and the “Population Mitochondria Different-Phenotype (%)” value (HEK-293T; [3]) was 21% and 37%. For the same molecule, the “Population Mitotic Cells (%)” value (HEK-293T; [3]) was 78%, the “Population Tubulin-Different-Phenotype (%)” value (HEK-293T; [3]) was 14% and 12% and the “Total Cell Count” value (HEK-293T; [3]) was 679 and 550. The “Population Apoptotic (%)” value (HEK-293T; [4]) was 25% and 36%, the “Population Mitochondria Different-Phenotype (%)” value (HEK-293T; [4]) was 38% and 53% and the “Population Mitotic Cells (%)” value (HEK-293T; [4]) was 75% and 64%. The “Population Tubulin-Different-Phenotype (%)” value (HEK-293T; [4]) was 25% and 22%, the “Total Cell Count” value (HEK-293T; [4]) was 479 and 490 and the “Population Apoptotic (%)” value (HEK-293T; [5]) was 29% and 20%. The “Population Mitochondria Different-Phenotype (%)” value (HEK-293T; [5]) was 12% and 17%, the “Population Mitotic Cells (%)” value (HEK-293T; [5]) was 79% and the “Population Tubulin-Different-Phenotype (%)” value (HEK-293T; [5]) was 12%. The “Total Cell Count” value (HEK-293T; [5]) was 1154 and 838, the “Population Apoptotic (%)” value (HEK-293T; [6]) was 28% and 36% and the “Population Mitochondria Different-Phenotype (%)” value (HEK-293T; [6]) was 24% and 28%. The “Population Mitotic Cells (%)” value (HEK-293T; [6]) was 71% and 63%, the “Population Tubulin-Different-Phenotype (%)” value (HEK-293T; [6]) was 12% and 14% and the “Total Cell Count” value (HEK-293T; [6]) was 704 and 674.

— ChEMBL document CHEMBL5724801, “EUbOPEN Chemogenomics Library - Multiplex” (2024)
